Variants at the floor of the assay were thinned out.
B1: tRNA (parent)
chain: GUUCCGUUGGCGUAAUGGUAACGCGUCUCCCUCCUAAGGAGAAGACUGCGGGUUCGAGUCCCGUACGGAACG

Variants of: B1
Assay: yeast fitness relative to wild type (ratio to wild type); higher = fitter; tRNA-Arg(CCU), competitive growth, 37 C, YPD
How it was run: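 Changes in genotype frequencies gave Darwinian fitness relative to wild type. Frequencies were read by 100-nucleotide paired-end sequencing of gene amplicons before and after pooled Saccharomyces cerevisiae strains, carrying tRNA-Arg(CCU) gene variants at the native locus, were competed in YPD at 37°C for 24 hours in six replicates. A genotype was kept only with ≥ 100 starting reads, and estimates < 0.5 were set to 0.5.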

**Q.** Which yeast fitness does the source give for GUUCGGUUGGCGUAAAGGUAACGCGUCUCCGUCCUAAGGAGAAGACUGCGGGUUCGAGUCCCGUAGGGAACG [C5G U16A C31G C66G] here?
**A.** ≤ 0.5

**Q.** For GUUCGGUUGGCGUAAUGGUAACGCGACUCCCUCCUAAGGAGAAGACUGCGGGUUCGAGUCCCGUACGGCACG [C5G U26A A69C], which yeast fitness is on record?
**A.** 0.634

**Q.** Which yeast fitness does the source give for GUUCGGUGGGCGUAAUGGUAACGCGUCUCCCUCCUAAGGAGACGACUACGGGUUCGAGUCCCGUACGGAACG [C5G U8G A43C G48A] here?
**A.** 0.547

**Q.** Which yeast fitness does the source give for GUUCGGUUGGCGUAAUGGUAACGCGCCUCCCUCCUAAGGAGAAGACUGCGGGUUCGAGUCCCGUACGGAGCG [C5G U26C A70G] here?
**A.** 0.632

**Q.** For GUUCGGUUGGCGUAAUGGUAACGCGCCUCCCUCCUAAGGAGGAGACUGCGGGUUCGGGUCUCGUACGGAACG [C5G U26C A42G A57G C61U], which yeast fitness is on record?
**A.** ≤ 0.5

**Q.** With GUUCGGUUGGCGUAAUGGUAACGCGCCUCCCUCCUAAGGAGAAGACUGCGCGUUCGUGUCCCGUACGGAACG [C5G U26C G51C A57U] as the variant, how does the yeast fitness read?
**A.** ≤ 0.5

**Q.** For GUUCGGUUGGCGGAAUGGUUACGCGUCUCCCUCCUAGGGAGAAGACUGCGGGUUCGAGUCCCGUACGGAACG [C5G U13G A20U A37G], which yeast fitness is on record?
**A.** 0.514

**Q.** Which yeast fitness does the source give for GUUCGGUUGGCGUAAUGGUAACGCGUCUCCCUCCAAAGGAGAAGACUGAGCGUUCGAGUCCCGUACGGAACG [C5G U35A C49A G51C] here?
**A.** ≤ 0.5

**Q.** For GUUCGGUUGGCGCAAUGGUAACGCGUCUCCCUCCUAAGGAGAAGACUGCGGGUUCGACUCCCGUACGGAACG [C5G U13C G58C], which yeast fitness is on record?
**A.** 0.74

**Q.** Which yeast fitness does the source give for GUUCGGUUGGCGUAAUGGUAACGCGACUCCCUCCUAAGGAGAAGAUUGCGGGUUCGAGUCCCGUACGGAACG [C5G U26A C46U] here?
**A.** 0.96

**Q.** Which yeast fitness does the source give for GUUCGGUUGGCGUAAUGGUAACGCGGCUCCCUCCUAACGAGAAGACUGCGCGUUCGAGUCCCGUACGGAACG [C5G U26G G38C G51C] here?
**A.** ≤ 0.5

**Q.** With GUUCGGUUGGCGUAACGGUAACGCGUCUCCCUCCUAAGCAGAAGACUGCGGGUUCGUGUCCCGUACGGAACG [C5G U16C G39C A57U] as the variant, how does the yeast fitness read?
**A.** ≤ 0.5

**Q.** Which yeast fitness does the source give for GUUCGGUUGGCGUAAAGGUAACGCGUGUCCCUCCUAAGGAGCAGACUGCGGGUUCGAGUCCCGUCCGGAACG [C5G U16A C27G A42C A65C] here?
**A.** ≤ 0.5

**Q.** Which yeast fitness does the source give for GUUCGGUUGGCGUAAAGGUAACGCGUCUCCCUACUAAGGAGACGACUGCGGGUUCGAGUCCCGUACGGAACG [C5G U16A C33A A43C] here?
**A.** ≤ 0.5

**Q.** Which yeast fitness does the source give for GUUCGGUUGGCGUAAUGGUAACGCGUCUCCCUCCCAAGGAGAAGACUGUGGGUUCGAGUCGCGUACGGAACG [C5G U35C C49U C61G] here?
**A.** ≤ 0.5

**Q.** With GUUCGGUUGGCGUAAAGGUAACGCGUCUCCCUACUAAGGAGACGACUGCAGGUUCGUGUGCCGUACGGAACG [C5G U16A C33A A43C G50A A57U C60G] as the variant, how does the yeast fitness read?
**A.** 0.523

**Q.** With GUUCGGUUGGCGUAAUGGUAACGCGUCUCCCUCCAAAGGAGAAGACUGCGGGUUCGAGUCCCGUACGGAACG [C5G U35A] as the variant, how does the yeast fitness read?
**A.** 0.615

**Q.** Which yeast fitness does the source give for GUUCGGUUGGCGCAAUGGUACCGCGUCUCCCUCCUAAGGAGAAGACUGCGGGUUCGAGUCCCGUACGUAACG [C5G U13C A21C G68U] here?
**A.** ≤ 0.5

**Q.** Which yeast fitness does the source give for GUUCGGUUGGCGUAAUGGUAACGCGUCUCCCUCCCAAGGAGAAGACUGGGGGUUCGAGUCCCGUACGGAACG [C5G U35C C49G] here?
**A.** ≤ 0.5

**Q.** Which yeast fitness does the source give for GUUCGGUUGGCGUAAUGGUAACGCGUCUCCCUCCAAAGGGGAAGACUGCGGGUUCGAGUCCCGUACGGAACG [C5G U35A A40G] here?
**A.** ≤ 0.5

**Q.** With GUUCGGUUGGCGUAAUGGUAACGCGCCUCCCUCCUAAGGAGAAGACUGCGGGUUGGAGACCCGGACGGAACG [C5G U26C C55G U59A U64G] as the variant, how does the yeast fitness read?
**A.** ≤ 0.5

**Q.** For GUUCGGUUGGCGUAAUGGUAACGCGUCUCCCUCCGAAGGAGAGGACUGUGGGUUCGAGUCCCAUUCGGAACG [C5G U35G A43G C49U G63A A65U], which yeast fitness is on record?
**A.** ≤ 0.5

**Q.** Which yeast fitness does the source give for GUUCGGUUGGCGUAAUGGUAACGCGUCCCCGUCCUAAGGAGAAGACUGCGGGUUCGAGUCCUGUACGGAACG [C5G U28C C31G C62U] here?
**A.** ≤ 0.5

**Q.** Which yeast fitness does the source give for GUUCGGUUGGCGUAAUGGUAACGCGCCUCCCUCCUAAGGAGAGGACCGCGGGUUCGAGUCCCGAACGGAACG [C5G U26C A43G U47C U64A] here?
**A.** ≤ 0.5

**Q.** For GUUCGGUUGGCGUAAUGGUAACGCGUCCCCCUCCUAAGGAGAAGACUGCGGGUUCGAGUCCCGUACGGAACG [C5G U28C], which yeast fitness is on record?
**A.** 0.737

**Q.** Which yeast fitness does the source give for GUUCGGUUGGCGUAAUGGUAACGCGUCACCCUCCUAAGGAGAAGACUGCGGGUUCGAGUCCCGUACGGAACG [C5G U28A] here?
**A.** 0.669

**Q.** Which yeast fitness does the source give for GUUCGGUUGGCGUAAUGGCAACGCGUCUCCCCCCUAAGGAGAAGACUGCGGGUUCGAGUCCCGUACGGAACG [C5G U19C U32C] here?
**A.** 0.766

**Q.** For GUUCGGUUGGCGUAAUGGUAACGCGUCUCCCUCCUAAGGAGAAGACAGCGGGUUCGAGUCCCGUACGAAACG [C5G U47A G68A], which yeast fitness is on record?
**A.** ≤ 0.5

**Q.** For GUUCGGUUGGCGUAAUGGUAACGCGCCUCCCUCCUAAGGAGAGGACCGCGGGUUCGAGUCCCGUACGGAACG [C5G U26C A43G U47C], which yeast fitness is on record?
**A.** ≤ 0.5

**Q.** For GUUCGGUUGGCGGAAUGGUAACGCGUCUCCCUCCUAAGGAGAAGACUGCGGGUUCGAGUCCCGUACGGAACG [C5G U13G], which yeast fitness is on record?
**A.** 0.703

**Q.** For GUUCGGUUGGCGAAAUGGUAACGCGUCUCUCUCCUAAGGAGAAGACUGCGGGUUCGAGUCCCGUACGGAACG [C5G U13A C30U], which yeast fitness is on record?
**A.** 0.56

**Q.** For GUUCGGUUGGCGUAAUGGGAACGCGUCUCCCUCCUAAGGAGAAGACUGCGGGUUCGAGUCCCGUACGGAACG [C5G U19G], which yeast fitness is on record?
**A.** 0.916

**Q.** Which yeast fitness does the source give for GUUCGGUUGGCGUAAUGGUAACGCGUCUCCCUCCUAAGGAGAAGACUGCGGGCUAGGGUCCCGUACGGAACG [C5G U53C C55A A57G] here?
**A.** ≤ 0.5

**Q.** Which yeast fitness does the source give for GUUCGGUUGGCGUAAUGGUAACGCGUCUCCCUCCUAAGGAGAAGACAGCGGGUUCGAGUCCCGUACGGAACG [C5G U47A] here?
**A.** 0.731

**Q.** For GUUCGGUUGGCGUAAAGGUAACGCGUCUCCCUCCUAAGGAGAAGACUGCGGGUUCGAGUCCCGUACGGAACG [C5G U16A], which yeast fitness is on record?
**A.** 0.959

**Q.** Which yeast fitness does the source give for GUUCGGUUGGCGCAAUGGUAACGUGUCUCCCUCCUAAGGAGAAGACUGCGGGUUCGAGUCCCGUACGGAACG [C5G U13C C24U] here?
**A.** ≤ 0.5

**Q.** For GUUCGGUUGGCGUAAUGGAAACGCGUCUCCCUCCUAAGGAGAAGCCUGCGGGUUCGAGUCCCGUACGGAACG [C5G U19A A45C], which yeast fitness is on record?
**A.** 0.779

Reference: the RNAGym collection of RNA variant scans (doi:10.1126/science.aae0568)
